Source: ChEMBL document CHEMBL3864175, “Sulfonamides as Selective NaV1.7 Inhibitors: Optimizing Potency and Pharmacokinetics to Enable in Vivo Target Engagement” (ACS Med Chem Lett, 2016)

Experiments:
[1] = target: T1, Sodium channel protein type 5 subunit alpha (Homo sapiens, UniProt Q14524); assay: Inhibition of human Nav1.5 expressed in HEK293 cells assessed as inhibition of sodium current at holding potential of -125 mV measured for 3 to 5 mins by whole cell voltage clamp method; assay type: cell-based
[2] = Apparent permeability in MDCK cells; assay type: ADME, cell-based, Canis lupus familiaris; conditions: dog
In short: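 Apparent permeability measured in parental MDCK cells.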

[3] = Fraction unbound in rat plasma at 5 uM measured after 45 mins by LC-MS/MS analysis; assay type: ADME, cell-free
[4] = Unbound clearance in rat at 0.5 mg/kg, iv by LC-MS/MS analysis; assay type: ADME, organism-based; conditions: in vivo
In short: (§1)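 Male rats, n = 2 per group, dosed intravenously at 0.5 mg/kg as a solution in 100% DMSO. Unbound clearance is derived from total clearance.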

[5] = Dissociation constant, pKa of the compound at pH 1.7 to 11.2 by capillary electrophoresis method; assay type: physicochemical
In short: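 pKa values calculated from capillary electrophoresis data collected over pH 1.7 to 11.2.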

[6] = target: Sodium channel protein type 9 subunit alpha (Homo sapiens, UniProt Q15858); assay: Inhibition of human Nav1.7 in closed state expressed in HEK293 cells assessed as inhibition of sodium current at holding potential of -140 mV measured for 3 to 5 mins by whole cell voltage clamp method; assay type: cell-based
In short: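 Closed-state (fully non-inactivated) protocol: inhibition was measured with cells held at −140 mV, for comparison with protocols using inactivating depolarizations.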

[7] = target: Sodium channel protein type 9 subunit alpha (Mus musculus, UniProt Q62205); assay: Inhibition of 20% inactivated mouse Nav1.7 expressed in HEK293 cells assessed as inhibition of sodium current measured for 3 to 5 mins by whole cell voltage clamp method; assay type: cell-based
In short: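 Mouse NaV1.7 was stably transfected into HEK293 cells. Block was measured with cells depolarized to a voltage that gave 20% channel inactivation.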

[8] = target: Sodium channel protein type 9 subunit alpha (Rattus norvegicus, UniProt O08562); assay: Inhibition of 20% inactivated rat Nav1.7 expressed in HEK293T cells assessed as inhibition of sodium current measured for 3 to 5 mins by whole cell voltage clamp method; assay type: cell-based, HEK-293T
[9] = Inhibition of 20% inactivated dog Nav1.7 expressed in HEK293T cells assessed as inhibition of sodium current measured for 3 to 5 mins by whole cell voltage clamp method; assay type: cell-based; conditions: HEK-293T
In short: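 Electrophysiological block was measured with cells depolarized to a voltage that gave 20% channel inactivation, as opposed to a fully non-inactivated (closed) holding condition.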

[10] = target: Sodium channel protein type 1 subunit alpha (Homo sapiens, UniProt P35498); assay: Inhibition of 20% inactivated human Nav1.1 expressed in HEK293 cells assessed as inhibition of peak inward current by whole cell patch clamp method; assay type: cell-based
[11] = target: Sodium channel protein type 2 subunit alpha (Homo sapiens, UniProt Q99250); assay: Inhibition of 20% inactivated human Nav1.2 expressed in CHO cells assessed as inhibition of peak inward current by whole cell patch clamp method; assay type: cell-based
[12] = target: Sodium channel protein type 3 subunit alpha (Homo sapiens, UniProt Q9NY46); assay: Inhibition of 20% inactivated human Nav1.3 expressed in CHO cells assessed as inhibition of peak inward current by whole cell patch clamp method; assay type: cell-based
[13] = target: Sodium channel protein type 4 subunit alpha (Homo sapiens, UniProt P35499); assay: Inhibition of 20% inactivated human Nav1.4 expressed in HEK293 cells assessed as inhibition of peak inward current by whole cell patch clamp method; assay type: cell-based
[14] = target: T1, Sodium channel protein type 5 subunit alpha; assay: Inhibition of 20% inactivated human Nav1.5 expressed in HEK293 cells assessed as inhibition of peak inward current by whole cell patch clamp method; assay type: cell-based
[15] = target: Sodium channel protein type 8 subunit alpha (Homo sapiens, UniProt Q9UQD0); assay: Inhibition of 20% inactivated human Nav1.6 expressed in HEK293 cells assessed as inhibition of peak inward current by whole cell patch clamp method; assay type: cell-based
[16] = target: Sodium channel protein type 10 subunit alpha (Homo sapiens, UniProt Q9Y5Y9); assay: Inhibition of 20% inactivated human Nav1.8 expressed in CHO cells assessed as inhibition of TTX-resistant current by whole cell patch clamp method; assay type: cell-based
[17] = target: Voltage-gated inwardly rectifying potassium channel KCNH2 (Homo sapiens, UniProt Q12809); assay: Displacement of [3H]dofetilide from human ERG expressed in HEK293 cell membranes measured after 90 mins by TopCount scintillation counting method
[18] = Selectivity index, ratio of IC50 for human Nav1.5 expressed in HEK293 cells to IC50 for human Nav 1.7 expressed in HEK293 cells
[19] = Clearance in dog at 0.5 mg/kg, iv by LC-MS/MS analysis; assay type: ADME, organism-based, Canis lupus familiaris; conditions: in vivo
[20] = Unbound clearance in dog at 0.5 mg/kg, iv by LC-MS/MS analysis; assay type: ADME, organism-based, Canis lupus familiaris; conditions: in vivo
In short: (§2)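 Dogs dosed intravenously at 0.5 mg/kg in 30% HPBCD/70% water, brought to pH 10 with KOH.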

[21] = Volume of distribution at steady state in rat at 0.5 mg/kg, iv by LC-MS/MS analysis; assay type: ADME, organism-based; conditions: in vivo, read-out: Vdss; in short: as §1
[22] = Half life in dog at 0.5 mg/kg, iv by LC-MS/MS analysis; assay type: ADME, organism-based, Canis lupus familiaris; conditions: in vivo; in short: as §2
[23] = Cmax in rat at 10 mg/kg, po by LC-MS/MS analysis; assay type: ADME, organism-based; parameters: dose 10 mg/kg, route oral; conditions: in vivo
In short: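 Rats dosed orally at 10 mg/kg as a solution in 30% HPBCD/70% water, brought to pH 10 with KOH.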

[24] = Cmax in dog at 1.7 mg/kg, po by LC-MS/MS analysis; assay type: ADME, organism-based, Canis lupus familiaris; parameters: dose 1.7 mg/kg, route oral; conditions: in vivo
In short: (§3)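 Dogs given a 1.7 mg/kg oral dose as a solution in 30% HPBCD/70% water/KOH at pH = 10; plasma parameters derived from this oral dosing, with the iv dose at 0.5 mg/kg in the same vehicle.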

[25] = Tmax in dog at 1.7 mg/kg, po by LC-MS/MS analysis; assay type: ADME, organism-based, Canis lupus familiaris; conditions: in vivo; in short: as §3
[26] = Fraction unbound in dog plasma at 5 uM by LC-MS/MS analysis; assay type: ADME, cell-free, Canis lupus familiaris
[27] = Drug excretion in bile duct cannulated Sprague-Dawley rat bile assessed as parent compound at 1 mg/kg, iv administered through catheter measured up to 24 hrs by LC-MS/MS analysis; assay type: ADME, organism-based; conditions: read-out: Drug excretion
[28] = Drug excretion in bile duct cannulated Sprague-Dawley rat urine assessed as parent compound at 1 mg/kg, iv administered through catheter measured up to 24 hrs by LC-MS/MS analysis; assay type: ADME, organism-based; conditions: read-out: Drug excretion
[29] = Drug excretion in bile duct cannulated Sprague-Dawley rat feces assessed as parent compound at 1 mg/kg, iv administered through catheter measured up to 24 hrs by LC-MS/MS analysis; assay type: ADME, organism-based; conditions: faeces, read-out: Drug excretion
[30] = Unbound plasma concentration in histamine induced C57BL/6 mouse model of scratching at 5 mg/kg, po pretreated for 120 mins followed by histamine-challenge measured after 30 mins; assay type: ADME, organism-based; conditions: in vivo, 0.5 h
In short: (§4)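 Male C57BL/6 mice dosed orally 120 min before intradermal histamine. Scratching bouts counted over 30 min and compared with vehicle by one-way ANOVA with Dunnett's test. Total and unbound plasma levels taken 30 min after histamine.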

[31] = Unbound plasma concentration in histamine induced C57BL/6 mouse model of scratching at 20 mg/kg, po pretreated for 120 mins followed by histamine-challenge measured after 30 mins; assay type: ADME, organism-based; conditions: in vivo, 0.5 h; in short: as §4
[32] = Ratio of drug level in brain to plasma in C57BL/6 mouse; assay type: ADME; conditions: read-out: BPR

T1 sequence (Q14524 whole entry): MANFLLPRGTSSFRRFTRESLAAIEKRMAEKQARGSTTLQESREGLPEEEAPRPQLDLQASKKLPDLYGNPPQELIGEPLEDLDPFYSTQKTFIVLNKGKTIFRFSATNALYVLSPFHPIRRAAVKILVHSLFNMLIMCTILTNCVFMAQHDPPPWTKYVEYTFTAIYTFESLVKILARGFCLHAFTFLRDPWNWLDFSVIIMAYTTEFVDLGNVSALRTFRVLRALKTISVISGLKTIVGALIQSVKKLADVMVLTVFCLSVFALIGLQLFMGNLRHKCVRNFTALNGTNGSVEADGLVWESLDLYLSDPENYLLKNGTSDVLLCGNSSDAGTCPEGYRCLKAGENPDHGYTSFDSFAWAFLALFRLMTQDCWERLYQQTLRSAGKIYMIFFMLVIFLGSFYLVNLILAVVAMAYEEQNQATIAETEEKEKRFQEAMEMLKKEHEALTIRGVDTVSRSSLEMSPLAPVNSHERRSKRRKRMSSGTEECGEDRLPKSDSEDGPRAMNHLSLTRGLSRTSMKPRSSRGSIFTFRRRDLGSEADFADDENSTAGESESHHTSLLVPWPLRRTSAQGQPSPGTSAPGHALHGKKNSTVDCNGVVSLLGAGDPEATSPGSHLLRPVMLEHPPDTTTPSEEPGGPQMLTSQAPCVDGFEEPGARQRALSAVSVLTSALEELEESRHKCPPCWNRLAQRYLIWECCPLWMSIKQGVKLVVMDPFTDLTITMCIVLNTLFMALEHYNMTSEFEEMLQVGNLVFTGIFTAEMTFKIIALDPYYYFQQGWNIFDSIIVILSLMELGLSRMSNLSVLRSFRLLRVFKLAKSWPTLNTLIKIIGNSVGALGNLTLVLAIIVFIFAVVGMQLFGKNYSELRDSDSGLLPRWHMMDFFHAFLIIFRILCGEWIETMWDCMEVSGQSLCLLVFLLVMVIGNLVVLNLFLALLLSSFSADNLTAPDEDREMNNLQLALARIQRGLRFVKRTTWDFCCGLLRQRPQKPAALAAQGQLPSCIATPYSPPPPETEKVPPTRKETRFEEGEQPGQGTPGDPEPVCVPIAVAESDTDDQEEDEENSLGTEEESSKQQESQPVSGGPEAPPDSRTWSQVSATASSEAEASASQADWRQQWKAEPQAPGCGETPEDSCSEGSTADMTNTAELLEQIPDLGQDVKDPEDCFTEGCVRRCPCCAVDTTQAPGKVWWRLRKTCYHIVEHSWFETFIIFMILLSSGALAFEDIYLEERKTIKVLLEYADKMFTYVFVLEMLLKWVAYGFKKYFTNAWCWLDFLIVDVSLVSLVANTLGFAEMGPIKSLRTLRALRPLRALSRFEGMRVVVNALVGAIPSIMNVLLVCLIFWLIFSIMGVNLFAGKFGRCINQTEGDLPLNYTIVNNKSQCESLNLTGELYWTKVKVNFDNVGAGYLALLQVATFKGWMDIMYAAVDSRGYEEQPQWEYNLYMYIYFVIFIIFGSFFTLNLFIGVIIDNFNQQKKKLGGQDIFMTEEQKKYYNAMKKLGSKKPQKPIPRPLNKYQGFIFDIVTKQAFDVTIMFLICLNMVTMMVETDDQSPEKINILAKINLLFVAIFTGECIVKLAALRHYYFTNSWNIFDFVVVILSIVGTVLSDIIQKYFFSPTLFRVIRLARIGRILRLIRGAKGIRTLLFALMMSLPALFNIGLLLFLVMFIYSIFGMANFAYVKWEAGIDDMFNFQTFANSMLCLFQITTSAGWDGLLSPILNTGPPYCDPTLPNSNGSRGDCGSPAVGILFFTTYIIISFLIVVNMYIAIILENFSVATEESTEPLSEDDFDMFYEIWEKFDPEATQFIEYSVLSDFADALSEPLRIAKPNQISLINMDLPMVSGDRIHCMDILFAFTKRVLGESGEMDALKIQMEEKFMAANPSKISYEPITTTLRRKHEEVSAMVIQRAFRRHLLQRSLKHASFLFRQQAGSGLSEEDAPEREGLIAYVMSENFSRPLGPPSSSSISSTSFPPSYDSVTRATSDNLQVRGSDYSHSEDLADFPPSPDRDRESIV
Voltage-gated inwardly rectifying potassium channel KCNH2, sequence (Q12809 whole entry): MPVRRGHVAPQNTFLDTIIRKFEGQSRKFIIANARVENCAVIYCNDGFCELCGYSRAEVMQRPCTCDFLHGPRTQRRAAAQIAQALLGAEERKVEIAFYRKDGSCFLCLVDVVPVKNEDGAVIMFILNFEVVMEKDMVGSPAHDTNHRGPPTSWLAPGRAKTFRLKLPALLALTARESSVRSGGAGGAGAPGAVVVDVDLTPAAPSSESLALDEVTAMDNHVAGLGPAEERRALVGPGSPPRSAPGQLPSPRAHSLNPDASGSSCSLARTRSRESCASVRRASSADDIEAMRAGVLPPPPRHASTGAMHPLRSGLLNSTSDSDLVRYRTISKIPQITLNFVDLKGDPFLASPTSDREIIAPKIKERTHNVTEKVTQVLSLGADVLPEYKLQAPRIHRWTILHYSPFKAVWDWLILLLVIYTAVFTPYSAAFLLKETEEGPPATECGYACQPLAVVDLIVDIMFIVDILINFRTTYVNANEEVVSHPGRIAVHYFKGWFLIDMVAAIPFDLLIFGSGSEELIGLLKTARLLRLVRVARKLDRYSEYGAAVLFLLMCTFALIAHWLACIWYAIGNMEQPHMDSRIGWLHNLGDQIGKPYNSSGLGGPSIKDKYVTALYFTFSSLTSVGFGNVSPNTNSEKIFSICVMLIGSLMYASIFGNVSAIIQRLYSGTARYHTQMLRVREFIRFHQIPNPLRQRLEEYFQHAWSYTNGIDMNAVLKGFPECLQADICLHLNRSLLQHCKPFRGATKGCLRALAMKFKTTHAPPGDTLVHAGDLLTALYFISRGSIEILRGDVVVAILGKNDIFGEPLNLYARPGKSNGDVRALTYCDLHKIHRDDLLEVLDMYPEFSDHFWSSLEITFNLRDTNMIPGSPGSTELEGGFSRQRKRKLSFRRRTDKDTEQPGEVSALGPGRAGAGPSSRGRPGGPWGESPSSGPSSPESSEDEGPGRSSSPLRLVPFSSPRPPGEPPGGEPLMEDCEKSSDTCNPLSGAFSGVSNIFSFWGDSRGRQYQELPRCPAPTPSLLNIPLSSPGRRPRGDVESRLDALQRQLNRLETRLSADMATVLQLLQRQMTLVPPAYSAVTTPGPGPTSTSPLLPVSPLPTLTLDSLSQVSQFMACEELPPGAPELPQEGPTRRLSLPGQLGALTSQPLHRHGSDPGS
Sodium channel protein type 3 subunit alpha, sequence (Q9NY46 whole entry): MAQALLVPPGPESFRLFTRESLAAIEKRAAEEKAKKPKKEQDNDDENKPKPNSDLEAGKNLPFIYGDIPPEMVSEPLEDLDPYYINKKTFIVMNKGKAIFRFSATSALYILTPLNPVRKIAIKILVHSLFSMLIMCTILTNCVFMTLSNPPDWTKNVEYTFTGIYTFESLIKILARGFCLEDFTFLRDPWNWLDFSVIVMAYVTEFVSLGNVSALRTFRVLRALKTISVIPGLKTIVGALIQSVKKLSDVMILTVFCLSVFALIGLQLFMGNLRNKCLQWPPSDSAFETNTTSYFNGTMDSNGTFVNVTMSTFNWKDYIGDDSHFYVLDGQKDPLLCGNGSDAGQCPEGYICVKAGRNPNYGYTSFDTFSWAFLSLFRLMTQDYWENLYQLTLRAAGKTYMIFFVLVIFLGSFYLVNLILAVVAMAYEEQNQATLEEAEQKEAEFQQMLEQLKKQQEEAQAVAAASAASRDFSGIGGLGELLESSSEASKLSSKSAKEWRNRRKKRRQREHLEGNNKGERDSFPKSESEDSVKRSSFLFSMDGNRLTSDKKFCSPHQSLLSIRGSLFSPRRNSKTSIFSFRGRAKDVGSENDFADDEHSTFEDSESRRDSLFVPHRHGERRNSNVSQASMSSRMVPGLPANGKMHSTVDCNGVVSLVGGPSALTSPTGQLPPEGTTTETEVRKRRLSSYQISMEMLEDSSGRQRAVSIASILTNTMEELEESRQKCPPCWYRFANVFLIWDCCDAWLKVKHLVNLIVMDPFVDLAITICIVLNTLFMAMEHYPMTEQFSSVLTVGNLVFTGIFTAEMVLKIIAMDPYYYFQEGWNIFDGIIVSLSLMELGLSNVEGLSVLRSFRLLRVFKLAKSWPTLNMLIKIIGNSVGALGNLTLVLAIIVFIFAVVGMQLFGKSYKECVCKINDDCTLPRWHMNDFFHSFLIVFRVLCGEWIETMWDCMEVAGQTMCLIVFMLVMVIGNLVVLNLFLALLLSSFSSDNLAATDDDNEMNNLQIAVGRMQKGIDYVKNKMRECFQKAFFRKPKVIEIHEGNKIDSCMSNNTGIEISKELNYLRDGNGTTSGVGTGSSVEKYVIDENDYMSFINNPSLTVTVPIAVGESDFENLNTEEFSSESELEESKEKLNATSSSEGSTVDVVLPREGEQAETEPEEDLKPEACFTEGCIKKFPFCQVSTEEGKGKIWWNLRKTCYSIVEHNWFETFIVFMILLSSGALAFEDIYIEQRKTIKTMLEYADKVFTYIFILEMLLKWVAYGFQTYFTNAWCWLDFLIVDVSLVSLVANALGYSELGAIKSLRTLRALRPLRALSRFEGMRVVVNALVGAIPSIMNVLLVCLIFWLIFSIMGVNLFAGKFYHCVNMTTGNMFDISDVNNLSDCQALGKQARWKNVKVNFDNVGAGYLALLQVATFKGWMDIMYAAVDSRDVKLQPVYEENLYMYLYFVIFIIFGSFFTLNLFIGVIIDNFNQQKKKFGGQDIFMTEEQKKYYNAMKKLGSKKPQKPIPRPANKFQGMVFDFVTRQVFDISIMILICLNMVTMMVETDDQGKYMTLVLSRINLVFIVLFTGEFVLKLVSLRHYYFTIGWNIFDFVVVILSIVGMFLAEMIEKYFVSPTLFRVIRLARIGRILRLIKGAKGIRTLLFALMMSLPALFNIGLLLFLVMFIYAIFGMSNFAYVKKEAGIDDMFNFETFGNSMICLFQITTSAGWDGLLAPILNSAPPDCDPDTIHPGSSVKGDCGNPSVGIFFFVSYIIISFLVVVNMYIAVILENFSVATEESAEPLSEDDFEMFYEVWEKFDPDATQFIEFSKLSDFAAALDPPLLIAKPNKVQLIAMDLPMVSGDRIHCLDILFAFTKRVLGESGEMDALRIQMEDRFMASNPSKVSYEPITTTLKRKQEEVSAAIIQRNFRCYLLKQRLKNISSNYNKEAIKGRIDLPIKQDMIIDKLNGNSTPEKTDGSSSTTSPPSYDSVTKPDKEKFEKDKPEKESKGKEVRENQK

In the case of COc1cc(C(F)(F)F)ccc1-c1ncnc2cc(S(=O)(=O)Nc3nccs3)ccc12, the IC50 [1] is reported as over 30 µM, the Papp [2] is reported as 310 nm/s and the fraction unbound at 0.75 h, 5 µM [3] is reported as 0.016. For the same compound, the CL free [4] was 34 L/h/kg, the pKa [5] was 6.5 and the IC50 [6] was 7.2 µM. For the same compound, the IC50 [7] was 0.18 µM, the IC50 [8] was 3.5 µM and the IC50 [9] was 0.18 µM. It also gave an IC50 [10] of 7.3 µM, an IC50 [11] of 2.1 µM and an IC50 [12] of 21 µM. For the same compound, the IC50 [13] was 17 µM, the IC50 [14] was 16 µM and the IC50 [15] was 3.7 µM. The IC50 [16] was over 30 µM, the Ki [17] was over 30 µM and the “Ratio IC50” value [18] was over 100. For the same compound, the clearance [19] was 0.013 L/h/kg, the CL free [20] was 1 L/h/kg and the Vd [21] was 1.5 L. For the same compound, the half-life [22] was 18 h, the Cmax [23] was 3.4 µM and the Cmax [24] was 8 µM. It also gave a Tmax [25] of 2.3 h, a fraction unbound at 5 µM [26] of 0.014 and a dose excreted at 24 h [27] of 4.7%. The dose excreted at 24 h [28] was 0.02%, the dose excreted at 24 h [29] was 0.6% and the “Cp(f)” value [30] was 0.11 µM. The “Cp(f)” value [31] was 0.76 µM and the Kp [32] was 0.008.
